Experimental data reported in ChEMBL document CHEMBL1124386, “Selective thyromimetics. Cardiac-sparing thyroid hormone analogues containing 3'-arylmethyl substituents” (J Med Chem, 1989).
Converted amounts (≈) assume the structure as drawn. The source made the active and inactive calls. The rule behind the calls is not given here.

Tests used:
[1] = species on record: Rattus norvegicus; experiment: Selectivity ratio of ID50 in liver and heart
Summary of the method: (§1)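 Liver/heart selectivity in rats, calculated as (relative ID50)liver divided by (relative ID50)heart, from in vivo nuclear binding 1 h after intravenous dosing.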

[2] = Binding affinity to the thyroid hormone receptor was determined in vitro in isolated nuclei of rat liver relative to 3,5,3' triiodothyronine; format: tissue-based
[3] = tested on: Rattus norvegicus; experiment: In vivo binding affinity for 3,5,3'' triiodothyronine receptor of heart nuclei 1 hr after intravenous administration; format: organism-based
[4] = tested on: Rattus norvegicus; experiment: In vivo binding affinity for 3,5,3' triiodothyronine receptor of liver nuclei 1 hour after intravenous administration; format: organism-based
[5] = tested on: Rattus norvegicus; experiment: Potency for induction of GPDH (mitochondrial cytochrome C3-phosphoglycerate oxidoreductase) was measured 48 hours after single intramuscular injection relative to T3 in liver; format: functional
[6] = tested on: Rattus norvegicus; experiment: Potency for induction of GPDH (mitochondrial cytochrome C3-phosphoglycerate oxidoreductase) was measured 48 hr after single im injection relative to T3 in heart; I=inactive after 2 daily doses of 50 mg/kg; format: functional, organism-based; parameters: dose 50 mg/kg
[7] = tested on: Thyroid hormone receptor (Rattus norvegicus); experiment: Binding affinity to thyroid hormone receptor, relative to 3,5,3' triiodothyronine receptor, in isolated nuclei of heart
[8] = molecular target: T1, Thyroid hormone receptor beta (Rattus norvegicus) (UniProt P18113); experiment: Binding affinity to the receptor was determined in vitro in isolated nuclei of rat liver relative to T3; format: tissue-based
T1 sequence (whole entry): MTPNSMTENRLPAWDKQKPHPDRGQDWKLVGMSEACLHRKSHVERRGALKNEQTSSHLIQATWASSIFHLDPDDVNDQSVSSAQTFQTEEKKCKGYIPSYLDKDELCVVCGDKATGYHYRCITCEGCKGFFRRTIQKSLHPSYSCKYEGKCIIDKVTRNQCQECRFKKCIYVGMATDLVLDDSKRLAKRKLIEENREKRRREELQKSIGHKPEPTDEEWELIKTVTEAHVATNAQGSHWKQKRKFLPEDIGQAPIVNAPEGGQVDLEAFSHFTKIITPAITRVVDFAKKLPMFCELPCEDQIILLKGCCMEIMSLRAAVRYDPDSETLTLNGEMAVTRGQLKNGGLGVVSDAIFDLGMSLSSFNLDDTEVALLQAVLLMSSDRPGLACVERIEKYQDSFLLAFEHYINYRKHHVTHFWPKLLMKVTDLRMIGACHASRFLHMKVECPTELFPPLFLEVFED

[9] = tested on: Rattus norvegicus; experiment: Potency for induction of GPDH (mitochondrial cytochrome C 3-phosphoglycerate oxidoreductase) was measured 48 hr after single im injection relative to T3 in liver; LM=low maximal response after 2 daily doses of 50 mg/kg; format: functional, organism-based; parameters: dose 50 mg/kg; details: filed as partial agonist
[10] = Selectivity, ratio between relative ID50 in liver and heart; summary of the method: as §1
[11] = molecular target: T1, Thyroid hormone receptor beta (Rattus norvegicus); experiment: Binding affinity to the receptor was determined in vivo in rat liver nuclei 1 h after intravenous administration relative to 3,5,3' triiodothyronine receptor
[12] = tested on: Rattus norvegicus; experiment: Potency for induction of GPDH (mitochondrial cytochrome C 3-phosphoglycerate oxidoreductase) was measured 48 hr after single im injection relative to T3 in heart; LM=low maximal response after 2 daily doses of 50 mg/kg; format: functional, organism-based; parameters: dose 50 mg/kg; details: filed as partial agonist
[13] = molecular target: T1, Thyroid hormone receptor beta (Rattus norvegicus); experiment: In vitro binding affinity to the receptor was determined in isolated nuclei of heart relative to T3
[14] = molecular target: T1, Thyroid hormone receptor beta (Rattus norvegicus); experiment: Binding affinity to the receptor was determined in nuclei of heart in vivo 1 hour after intravenous administration relative to T3; format: organism-based
[15] = tested on: Rattus norvegicus; experiment: Potency for induction of GPDH (mitochondrial cytochrome C3-phosphoglycerate oxidoreductase) was measured 48 hours after single intramuscular injection relative to T3 in heart; format: functional
[16] = molecular target: T1, Thyroid hormone receptor beta (Rattus norvegicus); experiment: Binding affinity to the receptor was determined in nuclei of liver In vivo 1 hour after intravenous administration relative to T3; format: organism-based
[17] = molecular target: T1, Thyroid hormone receptor beta (Rattus norvegicus); experiment: Binding affinity to the receptor was determined in nuclei of heart in vivo 1 hour after intravenous administration relative to 3,5,3' triiodothyronine receptor
[18] = tested on: Rattus norvegicus; experiment: Potency for induction of GPDH (mitochondrial cytochrome C3-phosphoglycerate oxidoreductase) was measured 48 hr after single im injection relative to T3 in liver; I=inactive after 2 daily doses of 50 mg/kg; format: functional, organism-based; parameters: dose 50 mg/kg
[19] = tested on: Rattus norvegicus; experiment: Percent increase in oxygen consumption after seven daily doses of test compound given perorally; I is inactive after 2 daily doses of 50 mg/kg; format: functional, organism-based; parameters: dose 50 mg/kg
Summary of the method: (§2)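 Euthyroid rats given seven daily doses, intramuscular or oral, by line; whole-body oxygen consumption measured as percent increase in metabolic rate.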

[20] = tested on: Rattus norvegicus; experiment: Potency for induction of GPDH was measured 48 hr after single intramuscular injection relative to T3 in lheart; LM=low maximal response after 2 daily doses of 50 mg/kg; format: functional, organism-based; parameters: dose 50 mg/kg; details: filed as partial agonist
[21] = tested on: Rattus norvegicus; experiment: Potency for induction of GPDH (mitochondrial cytochrome C3-phosphoglycerate oxidoreductase) was measured 48 hours after single intramuscular injection relative to T3 in liver; LM is low maximal response after 2 daily doses of 50 mg/kg; format: functional
[22] = molecular target: T1, Thyroid hormone receptor beta (Rattus norvegicus); experiment: Selectivity, ratio of relative ID50 in liver and heart; summary of the method: as §1
[23] = molecular target: T1, Thyroid hormone receptor beta (Rattus norvegicus); experiment: Binding affinity to the receptor was determined in nuclei of liver In vivo 1 hour after intravenous administration relative to 3,5,3' triiodothyronine receptor; format: organism-based
[24] = molecular target: T1, Thyroid hormone receptor beta (Rattus norvegicus); experiment: Binding affinity to the receptor was determined in isolated nuclei of heart in vitro relative to 3,5,3' triiodothyronine receptor
[25] = Aqueous solubility at 37 degree Celsius at pH 7.38; format: physicochemical
Summary of the method: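 Solubility in aqueous medium at 37 °C, pH 7.38; given in units of ×10^5 mol/L.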

[26] = Partition coefficient at 25 degree Celsius in octanol/aqueous buffer at pH 6.02; format: physicochemical
[27] = tested on: Rattus norvegicus; experiment: Percent increase in oxygen consumption after seven daily doses of test compound given perorally, with concentration of compound at 5 mg/kg; format: functional; details: route oral; summary of the method: as §2
[28] = tested on: Rattus norvegicus; experiment: Percent increase in oxygen consumption after seven daily doses of test compound given intramuscularly, with concentration of compound at 3.3 mg/kg; format: functional; details: route intramuscular; summary of the method: as §2
[29] = tested on: Rattus norvegicus; experiment: Percent increase in oxygen consumption after seven daily doses of test compound given perorally, with concentration of compound at 0.1 mg/kg; format: functional; details: dose 10 mg/kg; route oral; in the assay text read “10 mg/kg” for “0.1 mg/kg”; summary of the method: as §2

Ratio [1]	Relative IC50 [2]	Relative IC50 [7]	Ratio [10]	SMILES	Relative ID50 [3]	Relative ID50 [4]	Relative ED50 [5]	Relative ED50 [6]	Relative ED50 [9]	other results
208	0.25	0.4	–	N[C@@H](Cc1cc(I)c(Oc2ccc(O)c(Cn3ccc(=O)cc3)c2)c(I)c1)C(=O)O	0.013	2.7	1.4	inactive	–	–
–	–	–	20	N[C@@H](Cc1cc(I)c(Oc2ccc(O)c(Cc3ccnc(O)c3)c2)c(I)c1)C(=O)O	–	–	–	inactive	Partial agonist	Relative IC50 [8]: 0.042; Relative ID50 [11]: 0.07
12.4	20	15	–	N[C@@H](Cc1cc(I)c(Oc2ccc(O)c(Cc3ccc(O)cn3)c2)c(I)c1)C(=O)O	2.5	31	1.7	–	–	Relative ED50 [12]: Partial agonist
–	–	–	–	O=C(O)CCc1cc(Br)c(Oc2ccc(O)c(Cc3ccc(O)nc3)c2)c(Br)c1	–	–	2	–	–	Relative IC50 [8]: 31.6; Relative IC50 [13]: 33.2; Relative ID50 [14]: 4.2; Relative ED50 [15]: 0.04
–	15	–	17	N[C@@H](Cc1cc(I)c(Oc2ccc(O)c(Cc3ccccc3)c2)c(I)c1)C(=O)O	–	–	2.2	–	–	Relative ED50 [15]: 0.5; Relative ID50 [16]: 5.1; Relative ID50 [17]: 0.3
–	0.76	–	74.1	Cn1cc(Cc2cc(Oc3c(I)cc(C[C@H](N)C(=O)O)cc3I)ccc2O)ccc1=O	–	–	–	inactive	Partial agonist	–
–	–	–	45.2	N[C@@H](Cc1cc(I)c(Oc2ccc(O)c(Cc3cnc(O)nc3)c2)c(I)c1)C(=O)O	–	–	–	inactive	–	Relative IC50 [8]: 0.15; Relative IC50 [13]: 0.58; Relative ED50 [18]: inactive; Relative ID50 [11]: 0.28
–	1.1	1.9	–	N[C@H](Cc1cc(I)c(Oc2ccc(O)c(Cc3ccc(O)nc3)c2)c(I)c1)C(=O)O	–	–	1	inactive	–	% increase O2 consumption [19]: inactive
–	0.81	–	1	N[C@@H](Cc1cc(I)c(Oc2ccc(O)c(Cc3ccccc3O)c2)c(I)c1)C(=O)O	–	–	–	–	Partial agonist	Relative ED50 [20]: Partial agonist; Relative ID50 [16]: 0.024; Relative ID50 [17]: 0.024
–	17	–	27.1	N[C@@H](Cc1cc(I)c(Oc2ccc(O)c(Cc3ccc(O)cc3)c2)c(I)c1)C(=O)O	–	–	–	–	–	Relative ED50 [15]: <0.1; Relative ED50 [21]: 2.2; Relative ID50 [16]: 19
9.13	0.63	1.1	–	Nc1ccc(Cc2cc(Oc3c(I)cc(C[C@H](N)C(=O)O)cc3I)ccc2O)cc1	0.023	0.21	–	inactive	–	Relative ED50 [18]: inactive
–	0.028	–	–	Cc1cc(O)c(Cc2ccc(O)nc2)cc1Oc1c(I)cc(C[C@H](N)C(=O)O)cc1I	–	–	–	–	–	–
13.8	20	64	–	N[C@@H](Cc1cc(I)c(Oc2ccc(O)c(Cc3ccc([N+](=O)[O-])cc3)c2)c(I)c1)C(=O)O	0.71	9.8	–	–	Partial agonist	Relative ED50 [15]: 0.9
–	60	–	–	N[C@@H](Cc1cc(I)c(Oc2ccc(O)c(Cc3ccc(F)cc3)c2)c(I)c1)C(=O)O	–	–	–	–	–	Ratio [22]: 11.4; Relative ID50 [23]: 98; Relative ED50 [15]: 3.7; Relative ED50 [21]: 5.7; Relative IC50 [24]: 43; Relative ID50 [17]: 8.6
4.44	0.96	3.5	–	N[C@@H](Cc1cc(I)c(Oc2ccc(O)c(Cc3ccccn3)c2)c(I)c1)C(=O)O	0.54	2.4	–	–	–	Relative ED50 [12]: Partial agonist
–	0.49	0.53	–	N[C@@H](Cc1cc(Cl)c(Oc2ccc(O)c(Cc3ccc(O)nc3)c2)c(Cl)c1)C(=O)O	0.5	13	1.2	–	–	solubility [25]: 100 µM (≈ 44.9 µg/mL); logD [26]: 0.6; Increase [27]: 31%; Increase [28]: 26%; Relative ED50 [12]: Partial agonist
–	13	–	27.7	N#Cc1ccc(Cc2cc(Oc3c(I)cc(C[C@H](N)C(=O)O)cc3I)ccc2O)cc1	–	–	–	inactive	Partial agonist	Relative ID50 [16]: 6.1; Relative ID50 [17]: 0.22
1	0.67	4.4	–	CC(C)c1cc(Cc2cc(Oc3c(I)cc(C[C@H](N)C(=O)O)cc3I)ccc2O)ccc1O	0.11	0.11	–	–	Partial agonist	Relative ED50 [12]: Partial agonist
4.38	8.5	15	–	N[C@@H](Cc1cc(I)c(Oc2ccc(O)c(Cc3ccncc3)c2)c(I)c1)C(=O)O	1.6	7	–	–	Partial agonist	Relative ED50 [12]: Partial agonist
1	5.9	15	–	N[C@@H](Cc1cc(I)c(Oc2ccc(O)c(Cc3ccc(O)c(Cl)c3)c2)c(I)c1)C(=O)O	0.07	0.07	–	inactive	Partial agonist	–
95	2	4	–	N[C@@H](Cc1cc(I)c(Oc2ccc(O)c(Cc3ccc(O)nn3)c2)c(I)c1)C(=O)O	0.4	38	2.4	–	–	Increase [29]: 20%; Increase [28]: 19%; Relative ED50 [15]: <0.1
1.62	31	31	–	N[C@@H](Cc1cc(I)c(Oc2ccc(O)c(Cc3ccc(O)c(F)c3)c2)c(I)c1)C(=O)O	0.37	0.6	–	inactive	Partial agonist	–
3.5	7.4	9.7	–	Cc1cc(Cc2cc(Oc3c(I)cc(C[C@H](N)C(=O)O)cc3I)ccc2O)ccc1O	0.1	0.35	–	inactive	Partial agonist	–
